Data from ChEMBL document CHEMBL2417442, “Modulation of αvβ₃- and α₅β₁-integrin-mediated adhesion by dehydro-β-amino acids containing peptidomimetics” (Eur J Med Chem, 2013).
Active and inactive are the calls of the source. The calls are words filed in the database; no cut-off is given here.

Experiments:
Integrin alpha-5/beta-1 [1] = biological target: T1, Integrin alpha-5/beta-1 (Homo sapiens, UniProt P05556+P08648); assay: Inhibition of alpha5beta1 integrin-mediated human K562 cell adhesion to fibronectin incubated for 30 mins before plating measured after 1 hr; assay type: protein-complex assay
Method in brief: (§1)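 Cells pre-incubated with a range of compound concentrations for 30 min at room temperature. Then 50000 cells/well plated on fibronectin (10 µg/mL) coated overnight at 4°C and left 1 h at room temperature. After PBS washes, adherent cells were quantified by hexosaminidase activity: 4-nitrophenyl-N-acetyl-β-D-glucosaminide in citrate buffer pH 5 with Triton X-100, stopped with glycine/EDTA pH 10.4, read at 405 nm. Quadruplicates, at least three repeats; IC50 fitted.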
Target sequence in this assay (P05556 21-798 limits assumed): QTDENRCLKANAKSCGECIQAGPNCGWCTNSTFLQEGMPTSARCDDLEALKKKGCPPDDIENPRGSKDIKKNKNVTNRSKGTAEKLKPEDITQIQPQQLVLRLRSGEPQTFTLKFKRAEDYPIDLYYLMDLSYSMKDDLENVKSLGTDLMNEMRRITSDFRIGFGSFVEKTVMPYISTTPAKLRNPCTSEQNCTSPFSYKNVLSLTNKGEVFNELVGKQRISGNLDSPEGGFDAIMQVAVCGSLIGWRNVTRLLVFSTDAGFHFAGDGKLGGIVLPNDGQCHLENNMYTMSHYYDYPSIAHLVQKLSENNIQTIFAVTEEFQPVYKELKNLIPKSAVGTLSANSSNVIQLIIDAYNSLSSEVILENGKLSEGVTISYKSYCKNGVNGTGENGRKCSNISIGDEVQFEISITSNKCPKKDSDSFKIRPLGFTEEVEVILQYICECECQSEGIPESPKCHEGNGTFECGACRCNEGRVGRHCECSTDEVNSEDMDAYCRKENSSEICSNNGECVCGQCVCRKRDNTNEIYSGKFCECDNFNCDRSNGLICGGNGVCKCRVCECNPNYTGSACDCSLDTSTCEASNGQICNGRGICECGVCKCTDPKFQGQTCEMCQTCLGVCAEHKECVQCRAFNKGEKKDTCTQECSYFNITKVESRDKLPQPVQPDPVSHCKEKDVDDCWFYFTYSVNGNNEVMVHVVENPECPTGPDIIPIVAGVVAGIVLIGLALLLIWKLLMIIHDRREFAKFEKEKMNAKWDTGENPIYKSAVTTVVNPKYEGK
Target sequence in this assay (P08648 42-894 limits assumed): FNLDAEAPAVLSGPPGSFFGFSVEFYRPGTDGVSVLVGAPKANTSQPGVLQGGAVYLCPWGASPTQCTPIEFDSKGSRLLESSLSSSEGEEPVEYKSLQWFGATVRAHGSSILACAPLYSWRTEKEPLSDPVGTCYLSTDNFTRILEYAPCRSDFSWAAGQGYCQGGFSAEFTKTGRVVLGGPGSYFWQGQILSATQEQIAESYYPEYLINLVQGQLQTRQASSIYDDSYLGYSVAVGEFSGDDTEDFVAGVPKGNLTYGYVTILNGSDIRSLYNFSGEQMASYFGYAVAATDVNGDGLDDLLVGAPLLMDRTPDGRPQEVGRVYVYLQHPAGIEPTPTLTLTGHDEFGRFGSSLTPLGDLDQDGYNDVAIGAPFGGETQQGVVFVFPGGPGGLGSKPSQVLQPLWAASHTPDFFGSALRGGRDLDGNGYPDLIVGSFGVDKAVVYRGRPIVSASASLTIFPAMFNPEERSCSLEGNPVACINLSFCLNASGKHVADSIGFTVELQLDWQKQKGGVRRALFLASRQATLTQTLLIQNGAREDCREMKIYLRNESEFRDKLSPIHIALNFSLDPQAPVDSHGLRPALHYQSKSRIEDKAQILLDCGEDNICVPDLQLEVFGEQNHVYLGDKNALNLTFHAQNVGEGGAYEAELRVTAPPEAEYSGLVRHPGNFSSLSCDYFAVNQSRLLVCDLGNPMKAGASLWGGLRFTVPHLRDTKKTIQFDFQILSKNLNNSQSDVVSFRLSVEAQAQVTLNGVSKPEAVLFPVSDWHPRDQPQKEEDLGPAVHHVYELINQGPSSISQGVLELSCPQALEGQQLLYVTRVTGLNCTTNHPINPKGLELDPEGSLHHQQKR
Target sequence in this assay (P08648 895-1049 limits assumed): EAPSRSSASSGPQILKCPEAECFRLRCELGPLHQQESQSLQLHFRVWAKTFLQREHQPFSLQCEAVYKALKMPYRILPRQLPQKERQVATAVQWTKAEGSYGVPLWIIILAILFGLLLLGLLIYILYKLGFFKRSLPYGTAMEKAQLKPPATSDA

Integrin alpha-V/beta-3 [2] = biological target: T2, Integrin alpha-V/beta-3 (Homo sapiens, UniProt P05106+P06756); assay: Inhibition of alphaVbeta3 integrin-mediated human SK-MEL-24 cell adhesion to fibronectin incubated for 30 mins before plating measured after 1 hr; assay type: protein-complex assay; method in brief: as §1
Target sequence in this assay (P05106 27-788 limits assumed): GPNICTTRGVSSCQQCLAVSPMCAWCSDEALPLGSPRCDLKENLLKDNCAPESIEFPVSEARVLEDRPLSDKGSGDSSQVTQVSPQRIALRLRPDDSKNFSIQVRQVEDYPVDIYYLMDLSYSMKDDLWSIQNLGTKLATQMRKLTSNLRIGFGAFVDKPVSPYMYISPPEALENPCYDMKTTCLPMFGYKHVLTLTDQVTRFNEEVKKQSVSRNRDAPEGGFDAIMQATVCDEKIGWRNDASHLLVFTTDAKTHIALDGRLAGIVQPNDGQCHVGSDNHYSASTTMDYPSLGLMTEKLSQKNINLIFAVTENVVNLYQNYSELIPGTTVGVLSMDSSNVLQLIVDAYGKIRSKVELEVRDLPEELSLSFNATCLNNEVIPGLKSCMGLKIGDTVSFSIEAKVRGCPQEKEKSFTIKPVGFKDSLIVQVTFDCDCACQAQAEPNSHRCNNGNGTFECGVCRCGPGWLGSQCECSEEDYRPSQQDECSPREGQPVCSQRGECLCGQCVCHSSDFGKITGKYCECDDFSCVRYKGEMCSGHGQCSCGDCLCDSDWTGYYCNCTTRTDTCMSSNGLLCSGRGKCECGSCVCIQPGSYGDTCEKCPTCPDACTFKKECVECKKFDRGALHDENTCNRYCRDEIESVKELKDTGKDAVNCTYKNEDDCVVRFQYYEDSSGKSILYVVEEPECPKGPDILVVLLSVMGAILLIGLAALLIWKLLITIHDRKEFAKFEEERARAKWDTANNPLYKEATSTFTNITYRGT
Target sequence in this assay (P06756 31-889 limits assumed): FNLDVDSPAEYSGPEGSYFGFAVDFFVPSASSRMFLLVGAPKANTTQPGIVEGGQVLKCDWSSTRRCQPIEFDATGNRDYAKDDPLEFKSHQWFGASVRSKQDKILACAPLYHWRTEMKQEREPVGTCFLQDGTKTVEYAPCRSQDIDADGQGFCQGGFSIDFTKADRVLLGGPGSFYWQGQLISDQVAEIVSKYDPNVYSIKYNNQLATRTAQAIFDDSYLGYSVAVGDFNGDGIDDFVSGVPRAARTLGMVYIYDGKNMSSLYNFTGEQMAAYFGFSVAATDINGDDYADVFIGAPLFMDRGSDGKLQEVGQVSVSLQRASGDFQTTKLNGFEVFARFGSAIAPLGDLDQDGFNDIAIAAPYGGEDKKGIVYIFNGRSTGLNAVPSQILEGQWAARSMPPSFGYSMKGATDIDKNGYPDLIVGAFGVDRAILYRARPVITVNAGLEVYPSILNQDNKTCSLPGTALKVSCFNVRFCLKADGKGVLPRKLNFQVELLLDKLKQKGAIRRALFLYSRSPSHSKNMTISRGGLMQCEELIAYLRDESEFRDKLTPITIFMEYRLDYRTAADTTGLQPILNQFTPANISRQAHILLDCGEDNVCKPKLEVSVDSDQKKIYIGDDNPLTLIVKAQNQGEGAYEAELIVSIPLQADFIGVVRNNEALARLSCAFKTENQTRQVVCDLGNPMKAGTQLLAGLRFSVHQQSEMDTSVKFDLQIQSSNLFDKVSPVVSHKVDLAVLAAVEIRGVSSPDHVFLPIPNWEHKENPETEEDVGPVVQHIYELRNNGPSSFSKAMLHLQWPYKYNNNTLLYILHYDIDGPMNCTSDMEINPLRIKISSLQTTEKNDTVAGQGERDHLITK
Target sequence in this assay (P06756 891-1048 limits assumed): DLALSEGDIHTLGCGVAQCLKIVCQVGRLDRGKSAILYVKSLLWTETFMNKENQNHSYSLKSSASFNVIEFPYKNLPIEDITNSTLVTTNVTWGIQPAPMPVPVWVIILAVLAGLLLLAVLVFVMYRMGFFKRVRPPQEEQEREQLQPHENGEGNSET

Integrin alpha-V/beta-3 [3] = biological target: T2, Integrin alpha-V/beta-3; assay: Inhibition of alphaVbeta3 integrin in human DAOY cells assessed as inhibition of fibronectin-induced ERK1/2 phosphorylation at 10 uM incubated for 30 mins prior to fibronectin challenge measured after 90 mins by Western blotting analysis; assay type: cell-based
Method in brief: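 DAOY medulloblastoma cells serum-starved 16 h in DMEM, detached, then given compound at 10 µM for 30 min. Plated 90 min on fibronectin (10 µg/ml)-coated, BSA-blocked plates; suspension cells as control. Lysed with phosphatase inhibitors, separated on 12% SDS-PAGE and immunoblotted for phospho-ERK1/2 and total ERK1/2.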

Integrin alpha-V/beta-3 [4] = biological target: T2, Integrin alpha-V/beta-3; assay: Inhibition of alphaVbeta3 integrin-mediated human DAOY cell adhesion to fibronectin incubated for 30 mins before plating measured after 1 hr; assay type: protein-complex assay; method in brief: as §1
Integrin alpha-5/beta-1 [5] = biological target: T1, Integrin alpha-5/beta-1; assay: Inhibition of alpha5beta1 integrin in human K562 cells assessed as inhibition of fibronectin-induced ERK1/2 phosphorylation at 10 uM incubated for 60 mins prior to fibronectin challenge measured after 60 mins by Western blotting analysis; assay type: cell-based
Method in brief: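 K562 cells, PMA-differentiated (25 ng/mL for 40 h), then serum-starved 16 h in RPMI-1640 with 1% FBS. Compound at 10 µM for 60 min in suspension, then plated 60 min on fibronectin (10 µg/ml)-coated, 1% BSA-blocked plates. Suspension cells served as control and PMA 65 nM as positive control. Lysates run on 12% SDS-PAGE and blotted for phospho- and total ERK1/2. pERK normalized to total ERK by densitometry; mean ± SEM, n=6.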

| Molecule | IC50 (Integrin alpha-5/beta-1 [1]) [µM] | IC50 (Integrin alpha-V/beta-3 [2]) [µM] | inhibition (Integrin alpha-V/beta-3 [3]) | inhibition (Integrin alpha-V/beta-3 [4]) | inhibition (Integrin alpha-5/beta-1 [5]) |
| --- | --- | --- | --- | --- | --- |
| C/C=C(\C(=O)NCC(=O)O)C(NCc1ccc(N)cc1)C(C)C (configuration not stated) | 0.22 | 2 | – | – | – |
| C/C=C(\C(=O)O)C(NCc1ccc(N)cc1)C(C)C (configuration not stated) | 9.8 | 1.49 | – | – | – |
| CC1=C(C(=O)NCc2ccc(N)cc2)C(C(C)C)N(C(=O)CC(=O)O)O1 (configuration not stated) | 1.05 | 8.8 | – | – | – |
| H-GRGDNP-OH | > 100 | 0.23 | – | – | – |
| C/C=C(\C(=O)NCC(=O)O)C(C)NCc1ccc(N)cc1 (configuration not stated) | 9.8 | 0.12 | Active | Active | – |
| C/C=C1\C(=O)N(CC(=O)O)C(=O)N(Cc2ccc(NC(=O)CN)cc2)C1C(C)C (configuration not stated) | > 100 | > 100 | – | – | – |
| H-GRGDTP-OH | 0.93 | 0.00062 | – | – | – |
| CCCN(C(=O)CC(=O)O)C1=C(C)CC(c2ccccc2)N([C@@H](C)c2ccc(N)cc2)C1=O (some centres not stated) | 0.057 | 0.071 | – | – | – |
| C/C=C(\C(=O)NCC(=O)O)C(NCc1ccc(NC(=O)CN)cc1)C(C)C (configuration not stated) | 0.17 | 0.27 | Active | Active | Active |
| C/C=C(\C(=O)O)C(C)NCc1ccc(N)cc1 (configuration not stated) | 0.019 | > 100 | – | – | – |
| C/C=C(\C(=O)O)C(NCc1ccc(N)cc1)C1CCCCC1 (configuration not stated) | 2.1 | 0.83 | – | – | – |
